From PubChem BioAssay
An excerpt weighted towards active compounds, which were near 4.2% of everything screened.
SENP1 FRET inh – human SENP1 catalytic domain inhibitors, primary screen, biochemical, FRET, uHTS; hit rate 0.21% among 360,000; Sentrin-specific protease 1 (Homo sapiens), Q9P0U3; inhibition, % at 10 µM; recombinant SENP1 catalytic domain, CyPet-SUMO1-YPet FRET cleavage;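 active = inhibition at least 30% at 10 µM, raw YFP signal under a set limit, fluorescence ratio 0.5 to 1.5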;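 also: 0% = enzyme with DMSO and 100% = no enzyme wells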
Target sequence (Q9P0U3 419-644 limits assumed): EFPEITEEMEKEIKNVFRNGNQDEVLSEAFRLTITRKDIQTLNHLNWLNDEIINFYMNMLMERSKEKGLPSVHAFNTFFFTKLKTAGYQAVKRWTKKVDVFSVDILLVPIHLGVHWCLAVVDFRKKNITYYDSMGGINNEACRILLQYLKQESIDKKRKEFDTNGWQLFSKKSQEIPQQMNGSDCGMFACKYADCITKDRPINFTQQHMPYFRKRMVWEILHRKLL
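Test system: human SENP1 catalytic domain; medium: Tris pH 8 buffer plus EDTA, NaCl, BME, BSA, NP40, catalase; incubation: 50 min reaction at room temperature; technique: FRET, CFP and YFP emission; controls: no-enzyme low control and enzyme-plus-DMSO high control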
AHR activator – AHR activators, primary screen, cell-based, luminescence, luciferase reporter, human; activation, % at 5 µM; hit rate 2.5% among 320,000; Aryl hydrocarbon receptor (Homo sapiens), P35869; AID 2796, 2010; AHR-responsive luciferase reporter cells; in the data active = activation above about 47%;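 also: 0% = vehicle wells and 100% = reference agonist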
M18AAP inhibitor – PfM18AAP inhibitors, malaria aminopeptidase, primary screen, biochemical, QFRET, recombinant enzyme. M18 aspartyl aminopeptidase (Plasmodium falciparum 3D7). H-Glu-NHMec fluorogenic cleavage. inhibition, % at 7.35 µM. hit rate 1.2% among 290,000. AID 1822, 2009;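 active = inhibition above the campaign mean inhibition over all tested compounds plus 3 SD, cut at about 28% in these data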;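 also: 0% = plate median of test compound wells and 100% = 2 mM ZnCl2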
GAA850 FXN act – FXN promoter activators, primary screen, cell-based, luciferase luminescence, HEK293 lucGAA850 | activation, % at 6 µM | HEK293 lucGAA850 FXN promoter luciferase reporter, 24 h; percent of 10 µM SAHA response | AID 540364, 2011 | hit rate 0.56% among 360,000;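 active = activation above the average of all compounds screened plus 3 SD, cutoff fixed separately per campaign, cut at about 7.5% in these data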;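 also: 0% = DMSO wells and 100% = 10 µM SAHA wells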
CTSL1 counter – Fasciola hepatica cathepsin L1 inhibitors, primary screen, counter-screen for PFM18AAP inhibitor project, biochemical, QFRET, fluorogenic peptide substrate. recombinant F. hepatica cathepsin L1, Z-Leu-Arg-MCA fluorescence. inhibition, % at 5.96 µM. hit rate 0.49% among 300,000. AID 1906, 2009;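 active = inhibition above the mean of all tested compounds plus 3 SD, set per screening campaign, cut at about 17% in these data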;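 also: 0% = plate median of test compound wells and 100% = 1 µM Z-Phe-Ala-diazomethylketone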
HDAC3 inh – HDAC3 deacetylase inhibitors, primary screen, biochemical, fluorescence, cell-free homogeneous. Histone deacetylase 3 (Homo sapiens), O15379. recombinant HDAC3, fluorogenic peptide/trypsin coupled. inhibition, % at 8.3 µM. hit rate 0.15% among 320,000. AID 2718, 2010; in the data active = inhibition above about 26%, passing the limit was not always enough
Target sequence (O15379 whole entry, looked up): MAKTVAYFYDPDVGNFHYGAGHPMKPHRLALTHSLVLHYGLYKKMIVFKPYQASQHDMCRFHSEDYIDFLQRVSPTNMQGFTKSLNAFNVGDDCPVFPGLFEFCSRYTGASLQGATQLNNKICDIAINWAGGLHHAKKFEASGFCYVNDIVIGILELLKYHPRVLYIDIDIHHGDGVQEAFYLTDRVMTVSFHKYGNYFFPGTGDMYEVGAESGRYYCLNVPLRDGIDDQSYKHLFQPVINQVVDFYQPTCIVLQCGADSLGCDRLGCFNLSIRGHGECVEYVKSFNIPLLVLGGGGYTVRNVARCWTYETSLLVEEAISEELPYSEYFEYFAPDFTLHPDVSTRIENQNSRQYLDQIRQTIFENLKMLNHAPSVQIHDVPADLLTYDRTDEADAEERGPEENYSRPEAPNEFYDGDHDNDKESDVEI
GAA30 counter – GAA30 FXN promoter activators, confirmation, counter-screen for GAA850 frataxin promoter activator project, cell-based, luminescence, HEK293, lucGAA30, triplicate; shares compounds with GAA850 FXN act; HEK293 lucGAA30 FXN promoter luciferase, 24 h; DMSO = 0%, 5 µM ipriflavone = 100%; activation, % at 6 µM; hit rate 66% among 1,900; AID 588350, 2011;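 active = mean activation above the mean of solvent-only control wells plus 3 SD, cut at about 22% in these data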;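 also: counterscreen of GAA850 promoter hits where activity marks nonselective or luminescence artifacts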
FXN GAA850 conf – FXN GAA850 promoter activators in reporter cells, confirmation, cell-based, luminescence, HEK293 lucGAA850, triplicate; HEK293 lucGAA850 FXN promoter luciferase reporter, 24 h; 100% = activation by SAHA; activation, % at 6 µM; shares compounds with GAA850 FXN act; hit rate 86% among 1,900;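 active = mean activation above a set limit taken from the primary screen, cut at about 8% in these data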;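 also: 0% = DMSO wells and 100% = 10 µM SAHA wells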
* = called active by the depositor; ! = not confirmed by another sample.

Results for O=C(COC(=O)c1cccc(F)c1)Nc1cccc(S(=O)(=O)N2CCCCC2)c1 ?
SENP1 FRET inh: 2; GAA850 FXN act: -3

How did COc1cc2c(cc1O)[C@@H]1Cc3cc(OC)c(OC)cc3C(C2)N1C do in these assays?
SENP1 FRET inh: 1; AHR activator: -2; GAA850 FXN act: -2; CTSL1 counter: 1; HDAC3 inh: -6

Results for COc1ccc(NC(=O)C2C(=O)NC3(C)CC2c2ccccc2O3)cc1 (centres undefined) ?
SENP1 FRET inh: 1; AHR activator: 0; M18AAP inhibitor: -1; GAA850 FXN act: 13*; CTSL1 counter: -2; HDAC3 inh: -1; GAA30 counter: 21; FXN GAA850 conf: 7

How did CCn1c(COC(=O)CNC(=O)c2cc(OC)c(OC)c(OC)c2)nc2cc(S(=O)(=O)N(C)C)ccc21 do in these assays?
SENP1 FRET inh: -1; AHR activator: -1; GAA850 FXN act: 0; CTSL1 counter: 0; HDAC3 inh: 3

How did CC1=C(C(=O)N2CCOCC2)CC(CC(=O)NC2CCCCC2)C(=O)N1Cc1ccc(F)cc1 (centres undefined) do in these assays?
SENP1 FRET inh: 1; GAA850 FXN act: 0

What do the screens show for `CC(=O)Oc1ccccc1C(=O)C=Cc1cccc([N+](=O)[O-])c1`?
SENP1 FRET inh: 3; GAA850 FXN act: 17*; GAA30 counter: -51; FXN GAA850 conf: 22*

How did CC(=O)Nc1cccc(NC(=O)CSc2ncc(C(=O)Nc3ccccc3)c(=O)n2C)c1 do in these assays?
SENP1 FRET inh: -11; AHR activator: 16; GAA850 FXN act: 9.7*; CTSL1 counter: 1; HDAC3 inh: 4; GAA30 counter: 21; FXN GAA850 conf: 15*

Results for Cc1ccc(Nc2cc(C)nc(NCc3ccccc3)n2)cc1 ?
SENP1 FRET inh: -4; AHR activator: 34; M18AAP inhibitor: -4; GAA850 FXN act: 13*; CTSL1 counter: -1; HDAC3 inh: 9; GAA30 counter: 19; FXN GAA850 conf: 15*

What do the screens show for `O=C(NNC(=S)Nc1ccccc1)c1cccs1`?
SENP1 FRET inh: 1; AHR activator: -1; M18AAP inhibitor: 10; GAA850 FXN act: 8.3*; CTSL1 counter: -2; HDAC3 inh: 4; GAA30 counter: 74*; FXN GAA850 conf: 29*

How did CCN(CC)C(=S)SSC(=S)N(CC)CC do in these assays?
SENP1 FRET inh: -4; M18AAP inhibitor: 36*; GAA850 FXN act: 20*; CTSL1 counter: 1; HDAC3 inh: 1; GAA30 counter: -117; FXN GAA850 conf: -34

What do the screens show for `C[C@@]12C(=O)N(CCc3c[nH]c4ccccc34)CC(=O)N1[C@H]1c3ccccc3OC[C@@H]1[C@@H]2c1ccccc1`?
SENP1 FRET inh: -1; AHR activator: 8; GAA850 FXN act: 7.7*; HDAC3 inh: -17; GAA30 counter: 10; FXN GAA850 conf: 8.5*

What do the screens show for `CC[C@]12c3[nH]c4ccc(OC)cc4c3CCN1C(=O)C(CC(=O)NCC13CC4CC(CC(C4)C1)C3)C[C@@H]2C(=O)N1CCN(C(=O)C2CC2)CC1` (some centres undefined)?
SENP1 FRET inh: 1; GAA850 FXN act: 15*; GAA30 counter: 23*; FXN GAA850 conf: 15*

What do the screens show for `Cc1c(CCOC(=O)CC23CC4CC(CC(C4)C2)C3)sc[n+]1CC(=O)c1ccc(Br)cc1`?
SENP1 FRET inh: 3; AHR activator: -1; M18AAP inhibitor: 0; GAA850 FXN act: 4; CTSL1 counter: -1; HDAC3 inh: 3

What do the screens show for `CCOc1ccc(C(CN2CCOCC2)C(C)=O)cc1OC` (centres undefined)?
SENP1 FRET inh: 1

What do the screens show for `CCCCCn1c(=NC(=O)c2ccco2)c(C(=O)OCC)cc2c(=O)n3ccccc3nc21`?
SENP1 FRET inh: -30; AHR activator: 12; M18AAP inhibitor: 17; GAA850 FXN act: 8.0*!; CTSL1 counter: 0; HDAC3 inh: -135; GAA30 counter: 7; FXN GAA850 conf: 9.0*

Results for O=C(CCCCCCC(=O)Nc1ccccc1)NO ?
SENP1 FRET inh: 2; AHR activator: -4; GAA850 FXN act: 88*; CTSL1 counter: 0; GAA30 counter: 61*; FXN GAA850 conf: 97*

What do the screens show for `CC(=O)Nc1cccc(C(=O)N2CCC(n3nccc3NC(=O)CC(C)C)CC2)c1`?
SENP1 FRET inh: 2; AHR activator: 1; M18AAP inhibitor: 0; GAA850 FXN act: 1; CTSL1 counter: 1; HDAC3 inh: -1

What do the screens show for `Cc1cc(C(=O)NNC(=O)Cc2ccc(Cl)c(Cl)c2)c(C)o1`?
SENP1 FRET inh: -2; GAA850 FXN act: -1

What do the screens show for `COc1cc(/C=N/O)ccc1OCc1ccccc1Cl`?
SENP1 FRET inh: 0; AHR activator: 8; M18AAP inhibitor: 2; GAA850 FXN act: 12*; CTSL1 counter: 2; HDAC3 inh: -1; GAA30 counter: 122*; FXN GAA850 conf: 38*

How did O=C1Nc2ccccc2-n2nnnc2C1N1CCN(c2ccc(C(F)(F)F)cn2)CC1 (centres undefined) do in these assays?
SENP1 FRET inh: -8

What do the screens show for `CN(C)C(=S)N=c1ssc(=S)n1Cc1ccccc1`?
SENP1 FRET inh: 3; GAA850 FXN act: 21*; GAA30 counter: 4; FXN GAA850 conf: 28*
